From ChEMBL document CHEMBL1124089, “Binaltorphimine-related bivalent ligands and their kappa opioid receptor antagonist selectivity” (J Med Chem, 1988)

Tests used:
[1] = molecular target: Delta-type opioid receptor (Mus musculus) (UniProt P32300); experiment: Ratio of IC50 DADLE and antagonist binding to delta opioid receptor
[2] = molecular target: T1, Opioid receptor (mu and kappa) (Cavia porcellus) (UniProt P41144+P97266); experiment: Ratio of IC50 ethylketazocine and antagonist binding to opioid receptor; assay type: protein assay
[3] = molecular target: Kappa-type opioid receptor (Cavia porcellus) (UniProt P41144); experiment: Antagonistic activity for Opioid receptor kappa 1 of guinea pig ileal longitudinal muscle at 100 nM; assay type: functional
[4] = Ratio of antagonistic activity for delta and kappa receptors; assay type: functional
Outline: (§1)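 Selectivity ratios mu/kappa and delta/kappa calculated from Ke values; Ke = [antagonist]/(IC50 ratio − 1), using ethylketazocine (kappa) and morphine (mu) in GPI and DADLE (delta) in MVD.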

[5] = Ratio of IC50 morphine and antagonist binding to opioid receptor
[6] = molecular target: Delta-type opioid receptor (Mus musculus) (UniProt P32300); experiment: Antagonistic activity for Opioid receptor delta 1 in mouse vas deferens preparation at 100 nM; assay type: functional
[7] = molecular target: T1, Opioid receptor (mu and kappa) (Cavia porcellus); experiment: Ratio of antagonistic activity for mu and kappa receptors; assay type: functional; outline: as §1
[8] = molecular target: Mu-type opioid receptor (Cavia porcellus) (UniProt P97266); experiment: Antagonistic activity for Opioid receptor mu 1 in guinea pig ileal longitudinal muscle at 100 nM; assay type: functional
[9] = molecular target: T2, Opioid receptor (mu and kappa) (Cavia porcellus, UniProt P41144+P97266); experiment: Agonistic activity in guinea pig ileal longitudinal muscle; assay type: functional, tissue-based, Muscle tissue
[10] = molecular target: Delta-type opioid receptor (Mus musculus, UniProt P32300); experiment: Agonistic activity in mouse vas deferens; assay type: functional, tissue-based
[11] = molecular target: Kappa-type opioid receptor (Cavia porcellus) (UniProt P41144); experiment: Antagonistic activity for Opioid receptor kappa 1 in guinea pig ileal longitudinal muscle at 20 nM; assay type: functional
[12] = molecular target: Mu-type opioid receptor (Cavia porcellus) (UniProt P97266); conditions: 100 nM
[13] = molecular target: Delta-type opioid receptor (Mus musculus) (UniProt P32300); conditions: Vas deferens, 20 nM
[14] = molecular target: T2, Opioid receptor (mu and kappa); experiment: Agonistic activity in guinea pig ileal longitudinal muscle after beta-FNA (200 nM) 60 min treatment; assay type: functional, tissue-based, Muscle tissue
Outline: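 GPI pretreated with beta-FNA so that functional mu receptors are absent; agonist IC50 determined in this tissue and compared with IC50 in untreated GPI.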

[15] = molecular target: Delta-type opioid receptor (Mus musculus) (UniProt P32300); experiment: Ratio of IC50 DADLE and antagonist binding to delta opioid receptor; Not calculated
[16] = molecular target: Kappa-type opioid receptor (Cavia porcellus) (UniProt P41144); experiment: Antagonistic activity for Opioid receptor kappa 1 in guinea pig ileal longitudinal muscle at 200 nM; assay type: functional
[17] = molecular target: Delta-type opioid receptor (Mus musculus) (UniProt P32300); experiment: Antagonistic activity for Opioid receptor delta 1 in mouse vas deferens at 200 nM; assay type: functional, tissue-based
[18] = molecular target: Mu-type opioid receptor (Cavia porcellus) (UniProt P97266); experiment: Antagonistic activity for Opioid receptor mu 1 in guinea pig ileal longitudinal muscle at 200 nM; assay type: functional
[19] = molecular target: Mu-type opioid receptor (Cavia porcellus) (UniProt P97266); conditions: 20 nM
[20] = molecular target: Delta-type opioid receptor (Mus musculus) (UniProt P32300); conditions: Vas deferens, 200 nM

T1 sequence (P41144 whole entry, looked up): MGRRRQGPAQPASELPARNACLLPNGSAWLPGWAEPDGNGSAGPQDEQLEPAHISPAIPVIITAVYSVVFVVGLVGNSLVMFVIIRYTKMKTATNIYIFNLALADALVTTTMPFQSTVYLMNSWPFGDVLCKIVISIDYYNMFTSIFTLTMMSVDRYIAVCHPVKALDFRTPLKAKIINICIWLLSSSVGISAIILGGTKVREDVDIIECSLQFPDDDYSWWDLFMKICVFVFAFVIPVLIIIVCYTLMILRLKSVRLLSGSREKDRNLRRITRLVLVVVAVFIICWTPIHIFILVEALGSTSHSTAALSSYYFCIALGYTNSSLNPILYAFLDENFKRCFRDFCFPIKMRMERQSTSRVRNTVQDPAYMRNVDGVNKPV
T1 sequence (P97266 whole entry, looked up): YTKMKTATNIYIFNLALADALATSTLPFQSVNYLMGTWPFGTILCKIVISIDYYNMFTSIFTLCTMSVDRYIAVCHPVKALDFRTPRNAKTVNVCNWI
Chain of Kappa-type opioid receptor (Cavia porcellus) (P41144 whole entry): as the sequence (P41144 whole entry, looked up) above
Chain of Mu-type opioid receptor (Cavia porcellus) (P97266 whole entry): as the sequence (P97266 whole entry, looked up) above
Chain of Delta-type opioid receptor (Mus musculus) (P32300 whole entry): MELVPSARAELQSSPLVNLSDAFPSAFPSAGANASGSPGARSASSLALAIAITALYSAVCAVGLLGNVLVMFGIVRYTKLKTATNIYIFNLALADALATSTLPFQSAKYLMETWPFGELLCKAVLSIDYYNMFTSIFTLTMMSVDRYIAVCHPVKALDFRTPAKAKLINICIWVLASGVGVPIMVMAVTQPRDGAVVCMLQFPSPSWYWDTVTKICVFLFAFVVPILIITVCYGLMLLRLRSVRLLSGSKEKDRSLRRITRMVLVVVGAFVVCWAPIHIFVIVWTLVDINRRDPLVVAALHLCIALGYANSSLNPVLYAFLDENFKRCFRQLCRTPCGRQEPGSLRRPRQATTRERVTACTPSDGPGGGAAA
Chain of Delta-type opioid receptor (P32300 whole entry): as above

| Compound | Ratio [1] | Ratio [2] | Ke [3] [nM] | Selectivity ratio [4] | Ratio [5] | Selectivity ratio [7] | IC50 [9] [nM] | IC50 [10] [nM] | further results |
| --- | --- | --- | --- | --- | --- | --- | --- | --- | --- |
| Oc1ccc2c3c1O[C@H]1c4[nH]ccc4C[C@@]4(O)[C@@H](C2)N(CC2CC2)CC[C@]314 | 32.3 | 49.5 | 2.1 | 1.5 | 155 | 0.3 | – | – | Ke [6]: 3.2 nM; Ke [8]: 0.65 nM |
| CN1CC[C@]23c4c5ccc(O)c4O[C@H]2c2[nH]c4c(c2C[C@H]3[C@H]1C5)C[C@H]1[C@H]2Cc3ccc(O)c5c3[C@@]1(CCN2C)[C@H]4O5 | 0.85 | 0.79 | – | – | 0.68 | – | 53 | 52 | – |
| CC(=O)O[C@@]12Cc3c([nH]c4c3C[C@@]3(OC(C)=O)[C@H]5Cc6ccc(O)c7c6[C@@]3(CCN5CC3CC3)[C@H]4O7)[C@@H]3Oc4c(O)ccc5c4[C@@]31CCN(CC1CC1)[C@@H]2C5 | 9.2 | 261 | 0.38 | 32 | 3.4 | 111 | – | – | Ke [6]: 12 nM; Ke [8]: 42 nM |
| COc1ccc2c3c1O[C@H]1c4[nH]c5c(c4C[C@H]4[C@@H](C2)N(C)CC[C@]314)C[C@H]1[C@H]2Cc3ccc(OC)c4c3[C@@]1(CCN2C)[C@H]5O4 | 0.93 | 0.43 | – | – | 0.51 | – | 330 | 1000 | – |
| COc1ccc2c3c1O[C@H]1c4[nH]c5c(c4C[C@@]4(O)[C@@H](C2)N(CC2CC2)CC[C@]314)C[C@@]1(O)[C@H]2Cc3ccc(OC)c4c3[C@@]1(CCN2CC1CC1)[C@H]5O4 | 0.6 | 3.8 | – | – | 0.8 | – | – | – | Ke [11]: 7.1 nM |
| Cn1c2c(c3c1[C@@H]1Oc4c(O)ccc5c4[C@@]14CCN(CC1CC1)[C@H](C5)[C@]4(O)C3)C[C@@]1(O)[C@H]3Cc4ccc(O)c5c4[C@@]1(CCN3CC1CC1)[C@H]2O5 | 4.5 | 148 | 0.14 | 41 | 2.8 | 79 | – | – | Ke [12]: 11 nM; Ke [13]: 5.7 nM |
| CN1CC[C@]23c4c5ccc(O)c4O[C@H]2c2[nH]c4c(c2C[C@@]3(O)[C@H]1C5)C[C@@]1(O)[C@H]2Cc3ccc(O)c5c3[C@@]1(CCN2C)[C@H]4O5 | 1.1 | 1.6 | – | – | 0.88 | – | 250 | 170 | IC50 [14]: 2630 nM |
| CC(=O)Oc1ccc2c3c1O[C@H]1c4[nH]c5c(c4C[C@@]4(OC(C)=O)[C@@H](C2)N(CC2CC2)CC[C@]314)C[C@@]1(OC(C)=O)[C@H]2Cc3ccc(OC(C)=O)c4c3[C@@]1(CCN2CC1CC1)[C@H]5O4 | – | 1.6 | – | – | 1.2 | – | – | – | Ratio [15]: 1.4 |
| COc1ccc2c3c1O[C@H]1c4[nH]c5c(c4C[C@@]4(O)[C@@H](C2)N(CC2CC2)CC[C@]314)C[C@@]1(O)[C@H]2Cc3ccc(O)c4c3[C@@]1(CCN2CC1CC1)[C@H]5O4 | 5.4 | 153 | – | 35 | 6.3 | 29 | – | – | Ke [16]: 1.3 nM; Ke [17]: 45 nM; Ke [18]: 38 nM |
| Oc1ccc2c3c1O[C@H]1c4[nH]c5c(c4C[C@@]4(O)[C@@H](C2)N(CC2CC2)CC[C@]314)C[C@@]1(O)[C@H]2Cc3ccc(O)c4c3[C@@]1(CCN2CC1CC1)[C@H]5O4 | 2 | 49.1 | 0.41 | 49 | 2.6 | 32 | – | – | Ke [19]: 13 nM; Ke [20]: 20 nM |
